ChEMBL document CHEMBL1137816, “New polyhydroxylated pyrrolidine, piperidine, and pyrrolizidine alkaloids from Scilla sibirica” (J Nat Prod, 2002)
The source made the active and inactive calls. The calls are words filed in the database; no cut-off is given here.

What was measured:
[1] = Inhibition of Penicillium decumbens alpha-L-rhamnosidase assessed as p-nitrophenol release after 30 mins by spectrophotometry
In short: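 Penicillium decumbens enzyme assayed at pH 4.5 with the appropriate p-nitrophenyl glycoside. Substrate, diluted enzyme and inhibitor were incubated 30 min at 37 °C, then stopped with 400 mM Na2CO3. Released p-nitrophenol was read at 400 nm.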

[2] = target: T1, Beta-mannosidase (Rattus norvegicus) (UniProt Q4FZV0); assay: Inhibition of rat epididymis beta-mannosidase assessed as p-nitrophenol release at 1000 uM after 30 mins by spectrophotometry
T1 sequence (whole entry): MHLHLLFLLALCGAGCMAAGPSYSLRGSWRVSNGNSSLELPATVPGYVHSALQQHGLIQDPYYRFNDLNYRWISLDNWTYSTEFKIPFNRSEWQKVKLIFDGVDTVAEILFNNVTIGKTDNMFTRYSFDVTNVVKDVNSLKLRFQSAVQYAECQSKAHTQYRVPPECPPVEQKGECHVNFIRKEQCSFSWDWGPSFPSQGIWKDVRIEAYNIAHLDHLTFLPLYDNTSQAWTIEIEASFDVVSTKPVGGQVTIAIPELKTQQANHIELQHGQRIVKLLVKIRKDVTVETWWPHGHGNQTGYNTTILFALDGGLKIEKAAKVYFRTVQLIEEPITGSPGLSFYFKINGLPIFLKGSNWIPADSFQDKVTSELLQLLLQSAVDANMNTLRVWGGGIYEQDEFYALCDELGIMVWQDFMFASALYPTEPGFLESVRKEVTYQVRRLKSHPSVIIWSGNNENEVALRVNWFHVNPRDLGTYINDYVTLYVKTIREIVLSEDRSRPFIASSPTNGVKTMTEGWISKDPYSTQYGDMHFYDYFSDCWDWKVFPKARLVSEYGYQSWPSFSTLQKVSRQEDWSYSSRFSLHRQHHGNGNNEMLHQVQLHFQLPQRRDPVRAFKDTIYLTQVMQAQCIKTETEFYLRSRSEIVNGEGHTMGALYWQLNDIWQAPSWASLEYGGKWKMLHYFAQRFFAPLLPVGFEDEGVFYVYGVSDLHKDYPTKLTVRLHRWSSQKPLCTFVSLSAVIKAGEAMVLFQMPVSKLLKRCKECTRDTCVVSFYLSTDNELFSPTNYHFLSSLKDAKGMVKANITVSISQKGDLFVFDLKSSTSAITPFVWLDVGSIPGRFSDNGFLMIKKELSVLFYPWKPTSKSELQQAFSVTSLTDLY
In short: (§1)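 p-Nitrophenyl glycoside substrates: Penicillium decumbens α-L-rhamnosidase at pH 4.5, bovine epididymis α-L-fucosidase at pH 5.5, bovine liver β-galactosidase at pH 6.8. β-Mannosidase came from rat epididymal fluid purified from epididymis, with p-nitrophenyl-β-D-mannoside at pH 5.2. Enzyme, substrate and inhibitor were incubated 30 min at 37 °C. The reaction was stopped with 400 mM Na2CO3, and p-nitrophenol was read at 400 nm.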

[3] = target: T2, Tissue alpha-L-fucosidase (Bos taurus) (UniProt Q2KIM0); assay: Inhibition of bovine epididymis alpha-L-fucosidase assessed as p-nitrophenol release at 1000 uM after 30 mins by spectrophotometry; in short: as §1
T2 sequence (whole entry): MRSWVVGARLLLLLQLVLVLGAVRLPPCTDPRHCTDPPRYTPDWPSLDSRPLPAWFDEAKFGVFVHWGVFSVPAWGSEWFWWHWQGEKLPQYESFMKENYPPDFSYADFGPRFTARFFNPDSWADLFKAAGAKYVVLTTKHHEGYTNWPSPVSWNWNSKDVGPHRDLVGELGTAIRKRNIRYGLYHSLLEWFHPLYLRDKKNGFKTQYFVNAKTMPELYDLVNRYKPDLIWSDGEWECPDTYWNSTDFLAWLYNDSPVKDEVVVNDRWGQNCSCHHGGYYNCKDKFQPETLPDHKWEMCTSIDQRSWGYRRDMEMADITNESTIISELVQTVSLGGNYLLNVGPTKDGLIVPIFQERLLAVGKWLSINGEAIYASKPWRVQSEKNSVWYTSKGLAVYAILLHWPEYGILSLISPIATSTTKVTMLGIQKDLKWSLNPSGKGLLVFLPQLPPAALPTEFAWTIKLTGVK

Oryza sativa = assay: Inhibition of rice alpha-glucosidase assessed as D-glucose release at 1000 uM after 10 mins by Glucose B-test
In short: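 Rice α-glucosidase was assayed with maltose as substrate at the enzyme's optimum pH. Incubation with inhibitor was 10 min at 37 °C. Released D-glucose was determined colorimetrically by Glucose B-test.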

[4] = target: Lysosomal alpha-glucosidase (Rattus norvegicus) (UniProt Q6P7A9); assay: Inhibition of rat intestinal maltase assessed as D-glucose release at 1000 uM after 30 mins by Glucose B-test
Sequence of Lysosomal alpha-glucosidase (Rattus norvegicus) (Q6P7A9 whole entry): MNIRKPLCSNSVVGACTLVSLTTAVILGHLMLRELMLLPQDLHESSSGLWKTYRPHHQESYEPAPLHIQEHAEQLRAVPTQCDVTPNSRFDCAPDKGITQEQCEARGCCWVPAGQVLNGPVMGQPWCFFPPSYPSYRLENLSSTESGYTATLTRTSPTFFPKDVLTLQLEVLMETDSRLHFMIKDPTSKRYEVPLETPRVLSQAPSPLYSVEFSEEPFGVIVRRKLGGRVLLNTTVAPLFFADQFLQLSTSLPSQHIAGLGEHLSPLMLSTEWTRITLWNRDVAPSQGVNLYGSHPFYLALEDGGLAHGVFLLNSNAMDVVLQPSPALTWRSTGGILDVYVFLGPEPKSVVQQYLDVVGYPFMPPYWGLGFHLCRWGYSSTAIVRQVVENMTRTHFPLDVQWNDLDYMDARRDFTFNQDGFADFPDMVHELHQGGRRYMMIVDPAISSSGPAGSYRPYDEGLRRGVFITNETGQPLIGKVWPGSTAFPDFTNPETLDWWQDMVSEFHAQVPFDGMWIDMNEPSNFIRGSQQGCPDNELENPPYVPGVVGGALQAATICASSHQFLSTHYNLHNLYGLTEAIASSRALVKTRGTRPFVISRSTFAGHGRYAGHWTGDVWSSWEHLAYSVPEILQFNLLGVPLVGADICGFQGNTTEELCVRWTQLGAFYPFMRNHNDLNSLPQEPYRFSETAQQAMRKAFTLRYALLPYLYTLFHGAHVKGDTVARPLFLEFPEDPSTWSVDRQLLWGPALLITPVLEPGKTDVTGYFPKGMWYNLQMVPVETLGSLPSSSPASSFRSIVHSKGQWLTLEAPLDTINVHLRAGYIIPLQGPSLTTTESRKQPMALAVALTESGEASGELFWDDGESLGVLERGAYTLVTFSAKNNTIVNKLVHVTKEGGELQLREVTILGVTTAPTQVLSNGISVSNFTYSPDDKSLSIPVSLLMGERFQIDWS
In short: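 Brush border membranes from rat small intestine served as the enzyme source, with maltose substrate at pH 5.8. Incubation with inhibitor was 30 min at 37 °C. Released D-glucose was measured colorimetrically by Glucose B-test.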

[5] = target: Oligo-1,6-glucosidase IMA1 (Saccharomyces cerevisiae S288c) (UniProt P53051); assay: Inhibition of yeast alpha-glucosidase assessed as p-nitrophenol release at 1000 uM after 30 mins measured spectrometrically at 400 nm
Sequence of Oligo-1,6-glucosidase IMA1 (Saccharomyces cerevisiae S288c) (P53051 whole entry): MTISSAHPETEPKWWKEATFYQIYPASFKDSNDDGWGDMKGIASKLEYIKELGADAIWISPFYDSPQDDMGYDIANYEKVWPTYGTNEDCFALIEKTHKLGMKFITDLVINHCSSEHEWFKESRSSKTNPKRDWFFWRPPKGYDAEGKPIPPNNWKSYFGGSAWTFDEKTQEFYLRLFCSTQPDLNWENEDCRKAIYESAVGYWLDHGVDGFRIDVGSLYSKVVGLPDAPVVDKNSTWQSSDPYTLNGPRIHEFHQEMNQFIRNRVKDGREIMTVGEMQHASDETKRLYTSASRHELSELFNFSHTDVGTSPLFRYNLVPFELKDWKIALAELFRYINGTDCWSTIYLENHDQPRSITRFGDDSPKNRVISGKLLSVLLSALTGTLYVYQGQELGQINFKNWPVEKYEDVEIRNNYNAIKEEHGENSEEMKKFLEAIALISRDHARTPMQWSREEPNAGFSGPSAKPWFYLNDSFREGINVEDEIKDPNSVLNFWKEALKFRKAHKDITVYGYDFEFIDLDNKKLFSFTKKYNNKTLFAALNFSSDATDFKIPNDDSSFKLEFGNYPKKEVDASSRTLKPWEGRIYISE

[6] = target: Lysosomal alpha-glucosidase (Rattus norvegicus) (UniProt Q6P7A9); assay: Inhibition of rat liver lysosome alpha-glucosidase assessed as p-nitrophenol release at 1000 uM after 30 mins measured spectrometrically at 400 nm
Beta-mannosidase = target: T3, Beta-mannosidase (Rattus norvegicus, UniProt Q4FZV0); assay: Inhibition of rat epididymis beta-mannosidase assessed as p-nitrophenol release after 30 mins by spectrophotometry
T3 sequence (Q4FZV0 whole entry): T1 sequence (whole entry)
In short: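 Source was rat epididymal fluid purified from epididymis. Assayed at pH 5.2 with p-nitrophenyl-β-D-mannoside, incubated with inhibitor 30 min at 37 °C. Stopped with 400 mM Na2CO3; p-nitrophenol read at 400 nm.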

Beta-galactosidase = target: T4, Beta-galactosidase (Bos taurus, UniProt Q58D55); assay: Inhibition of bovine liver beta-galactosidase assessed as p-nitrophenol release after 30 mins by spectrophotometry
T4 sequence (Q58D55 whole entry): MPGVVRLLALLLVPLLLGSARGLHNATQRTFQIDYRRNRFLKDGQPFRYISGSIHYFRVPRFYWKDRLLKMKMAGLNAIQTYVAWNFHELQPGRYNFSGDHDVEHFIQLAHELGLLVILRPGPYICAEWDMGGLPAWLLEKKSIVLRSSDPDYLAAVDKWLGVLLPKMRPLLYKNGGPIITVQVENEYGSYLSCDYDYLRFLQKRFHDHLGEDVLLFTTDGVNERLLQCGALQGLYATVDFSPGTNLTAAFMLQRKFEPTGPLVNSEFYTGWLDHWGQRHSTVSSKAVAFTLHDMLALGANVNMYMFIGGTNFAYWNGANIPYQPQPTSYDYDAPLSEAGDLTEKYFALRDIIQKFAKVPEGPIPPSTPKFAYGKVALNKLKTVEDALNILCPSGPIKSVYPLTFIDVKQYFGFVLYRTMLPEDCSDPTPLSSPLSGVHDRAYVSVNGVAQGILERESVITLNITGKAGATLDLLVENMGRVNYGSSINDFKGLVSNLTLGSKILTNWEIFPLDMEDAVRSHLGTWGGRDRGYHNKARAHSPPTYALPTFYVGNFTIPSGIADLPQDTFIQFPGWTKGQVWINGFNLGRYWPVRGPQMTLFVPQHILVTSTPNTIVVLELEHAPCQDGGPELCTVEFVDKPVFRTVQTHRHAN
In short: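 Bovine liver enzyme at pH 6.8 with the appropriate p-nitrophenyl glycoside. Incubated with inhibitor 30 min at 37 °C, quenched with 400 mM Na2CO3, and released p-nitrophenol read at 400 nm.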

Alpha-glucosidase MAL12 = Alpha-glucosidase MAL12 (Saccharomyces cerevisiae S288c, UniProt P53341); assay: Inhibition of yeast alpha-glucosidase assessed as p-nitrophenol release after 30 mins measured at 400 nm
Sequence of Alpha-glucosidase MAL12 (P53341 whole entry): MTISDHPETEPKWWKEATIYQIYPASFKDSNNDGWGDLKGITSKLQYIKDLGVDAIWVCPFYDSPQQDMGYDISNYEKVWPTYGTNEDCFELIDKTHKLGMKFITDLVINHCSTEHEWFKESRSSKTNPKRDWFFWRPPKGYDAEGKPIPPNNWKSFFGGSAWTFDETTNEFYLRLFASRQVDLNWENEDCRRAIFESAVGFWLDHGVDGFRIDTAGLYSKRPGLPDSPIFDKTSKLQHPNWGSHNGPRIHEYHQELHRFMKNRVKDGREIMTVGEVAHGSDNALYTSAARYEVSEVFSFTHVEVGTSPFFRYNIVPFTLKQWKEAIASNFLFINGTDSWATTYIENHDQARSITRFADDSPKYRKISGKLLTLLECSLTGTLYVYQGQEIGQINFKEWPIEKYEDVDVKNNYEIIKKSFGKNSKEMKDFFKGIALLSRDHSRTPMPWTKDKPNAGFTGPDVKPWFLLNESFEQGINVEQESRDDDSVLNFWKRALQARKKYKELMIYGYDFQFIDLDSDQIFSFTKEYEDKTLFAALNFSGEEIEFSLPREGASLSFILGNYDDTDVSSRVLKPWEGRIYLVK

Beta-glucosidase A = Beta-glucosidase A (Caldicellulosiruptor saccharolyticus, UniProt P10482); assay: Inhibition of Caldocellum saccharolyticum beta-glucosidase assessed as p-nitrophenol release after 30 mins measured spectrometrically at 400 nm
Sequence of Beta-glucosidase A (P10482 whole entry): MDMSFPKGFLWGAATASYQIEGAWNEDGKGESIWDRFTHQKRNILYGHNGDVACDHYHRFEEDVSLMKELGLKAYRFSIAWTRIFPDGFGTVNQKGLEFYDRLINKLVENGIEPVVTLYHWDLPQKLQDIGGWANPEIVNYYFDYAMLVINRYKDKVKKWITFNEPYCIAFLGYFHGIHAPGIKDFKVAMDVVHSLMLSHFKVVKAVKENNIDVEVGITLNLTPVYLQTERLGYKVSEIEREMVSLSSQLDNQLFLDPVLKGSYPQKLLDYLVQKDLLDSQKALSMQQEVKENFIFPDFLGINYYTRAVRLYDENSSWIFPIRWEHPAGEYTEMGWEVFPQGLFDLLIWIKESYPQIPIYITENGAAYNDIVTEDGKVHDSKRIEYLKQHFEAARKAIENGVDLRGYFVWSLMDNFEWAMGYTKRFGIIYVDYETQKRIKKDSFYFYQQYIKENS

[7] = target: T5, Tissue alpha-L-fucosidase (Bos taurus, UniProt Q2KIM0); assay: Inhibition of bovine epididymis alpha-L-fucosidase assessed as p-nitrophenol release after 30 mins by spectrophotometry
T5 sequence (Q2KIM0 whole entry): T2 sequence (whole entry)
In short: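 Enzyme from bovine epididymis, run at pH 5.5 with the appropriate p-nitrophenyl glycoside substrate. Enzyme, substrate and inhibitor incubated together 30 min at 37 °C. Reaction stopped by adding 400 mM Na2CO3; p-nitrophenol measured spectrometrically at 400 nm.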

[8] = target: T6, Beta-galactosidase (Bos taurus) (UniProt Q58D55); assay: Inhibition of bovine liver beta-galactosidase assessed as p-nitrophenol release at 1000 uM after 30 mins by spectrophotometry; in short: as §1
T6 sequence (whole entry): T4 sequence (Q58D55 whole entry)

Penicillium decumbens = assay: Inhibition of Penicillium decumbens alpha-L-rhamnosidase assessed as p-nitrophenol release at 1000 uM by spectrophotometry; in short: as §1
[9] = target: Oligo-1,6-glucosidase IMA1 (Saccharomyces cerevisiae S288c) (UniProt P53051); assay: Inhibition of yeast alpha-glucosidase assessed as D-glucose release at 1000 uM after 30 mins by Glucose B-test
[10] = target: Lysosomal alpha-glucosidase (Rattus norvegicus) (UniProt Q6P7A9); assay: Inhibition of rat liver lysosome alpha-glucosidase assessed as D-glucose release at 1000 uM after 30 mins by Glucose B-test
[11] = Inhibition of rat intestinal amyloglucosidase
[12] = Inhibition of rice alpha-glucosidase assessed as D-glucose release after 10 mins by Glucose B-test; parameters: species or system Oryza sativa
In short: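 Rice enzyme with maltose as substrate at the enzyme's optimum pH. Incubation with inhibitor ran 10 min at 37 °C. Released D-glucose determined colorimetrically with a glucose test kit.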

Row | SMILES | inhibition [3] [%] | inhibition (Oryza sativa) [%] | inhibition [6] [%] | IC50 (Beta-mannosidase) [µM] | Activity [8] | Activity [3] | Activity (Penicillium decumbens) | Activity (Oryza sativa) | Activity [9] | Activity [4] | Activity [10] | other results
1 | OC[C@H]1NC[C@@H](O)[C@H](O)[C@@H]1O | < 50 | < 50 | < 50 | – | – | – | – | – | – | – | – | IC50 [1]: 1.8 µM; inhibition [2]: < 50%; inhibition [4]: < 50%; inhibition [5]: < 50%
2 | OCC[C@H]1N[C@H](CO)[C@@H](O)[C@@H]1O | – | < 50 | < 50 | 320 | – | – | – | – | – | – | – | IC50 (Beta-galactosidase): 88 µM; IC50 [1]: 94 µM; inhibition [4]: < 50%; IC50 (Alpha-glucosidase MAL12): 250 µM; IC50 (Beta-glucosidase A): 350 µM
3 | OCC[C@H]1N[C@@H](CO)[C@H](O)[C@H]1O | – | < 50 | – | – | – | – | – | – | – | – | – | IC50 [7]: 840 µM; inhibition [2]: < 50%; inhibition [8]: < 50%; inhibition (Penicillium decumbens): < 50%; inhibition [5]: < 50%
4 | OCC[C@H]1N[C@H](CO)[C@@H](O)[C@@H]1O[C@@H]1O[C@H](CO)[C@@H](O)[C@H](O)[C@@H]1O | – | < 50 | < 50 | 160 | – | – | – | – | – | – | – | IC50 [7]: 78 µM; inhibition [4]: < 50%; inhibition [5]: < 50%
5 | C[C@@H]1CC[C@@H]2[C@H](O)[C@H](O)[C@@H](CO)N12 (relative stereo) | – | – | – | – | inactive | inactive | inactive | inactive | inactive | inactive | inactive | –
6 | C[C@@H]1C[C@H](O)[C@@H]2[C@H](O)[C@@H](O)[C@@H](CO)N21 (relative stereo) | – | – | – | – | inactive | inactive | inactive | inactive | inactive | inactive | inactive | –
7 | C[C@H]1CC[C@@H]2[C@H](O)[C@H](O)[C@@H](CO)N21 (relative stereo) | – | – | – | – | inactive | inactive | inactive | inactive | inactive | inactive | inactive | –
8 | C[C@H]1CC[C@@H]2[C@H](O)[C@H](O)[C@H](CO)N21 (relative stereo) | – | – | – | – | inactive | inactive | inactive | inactive | inactive | inactive | inactive | Activity [2]: inactive
9 | C[C@@H]1CC[C@@H]2[C@@H](O)[C@@H](O)[C@@H](CO)N12 (relative stereo) [HYACINTHACINE A5] | – | – | – | – | inactive | inactive | inactive | inactive | inactive | inactive | inactive | IC50 [11]: 110 µM
10 | C[C@@H]1C[C@H](O)[C@@H]2[C@H](O)[C@H](O)[C@@H](CO)N21 (relative stereo) [HYACINTHACINE B5] | – | – | – | – | inactive | inactive | inactive | inactive | inactive | inactive | inactive | IC50 [11]: 110 µM
11 | OCC(O)[C@H]1N[C@H](CO)[C@@H](O)[C@@H]1O (single isomer, unassigned) | < 50 | – | < 50 | 53 | – | – | – | – | – | – | – | IC50 [12]: 95 µM; IC50 (Beta-galactosidase): 4.4 µM; inhibition (Penicillium decumbens): < 50%; IC50 (Alpha-glucosidase MAL12): 220 µM; IC50 (Beta-glucosidase A): 3.2 µM
12 | CC(O)[C@H]1N[C@H](CO)[C@@H](O)[C@@H]1O (single isomer, unassigned) | < 50 | – | < 50 | 35 | – | – | – | – | – | – | – | IC50 [12]: 9.2 µM; IC50 (Beta-galactosidase): 3.4 µM; inhibition (Penicillium decumbens): < 50%; IC50 (Alpha-glucosidase MAL12): 85 µM; IC50 (Beta-glucosidase A): 6.7 µM
13 | OC[C@H]1NC[C@H](O)[C@@H](O)[C@@H]1O [DUVOGLUSTAT] | < 50 | – | – | – | – | – | – | – | – | – | – | IC50 [12]: 0.05 µM; IC50 [1]: 850 µM; inhibition [2]: < 50%; inhibition [8]: < 50%
